Calls of active or inactive are those of the source. No cut-off for these calls is given here.
How the values were obtained:
[1] = system: L1210; test: In vivo percent increase in life span (%ILS) of mice bearing L1210 leukemia at a dose of 400 mg/kg; format: functional, Mus musculus; conditions: for ILS at 400 mg/kg: Mus musculus, L1210, dose 400 mg/kg
Method in brief: (§1)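 Run by the NCI Division of Cancer Treatment, which supplied the data, using standard National Cancer Institute protocols for mouse L1210 leukemia.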

[2] = system: L1210; test: In vitro inhibitory activity against growth of L1210 mouse leukemia cells at 10E-4 M concentration; IA means Inactive; format: functional, cell-based
Method in brief: (§2)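 L1210 mouse leukemia cells grown in static suspension culture in Fischer's medium for leukemic cells of mice; growth rate over a 3-day period measured with test compound present continuously.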

[3] = system: L1210; test: In vivo percent increase in life span (%ILS) of mice bearing L1210 leukemia at a dose of 200 mg/kg; format: functional; conditions: Mus musculus; method in brief: as §1
[4] = system: L1210; test: In vitro inhibitory activity against growth of L1210 mouse leukemia cells at 10E-4 M concentration; format: functional; conditions: read-out: ID50 (the source's name); method in brief: as §2

Structure (SMILES) | ILS ([1]; dose 400 mg/kg) | ILS at 400 mg/kg [1] | ID50 [2] | ILS at 200 mg/kg [3] | IC50 [4]
O=c1cc(O)cnn1[C@@H]1O[C@H](CO)[C@@H](O)[C@H]1O (stereo in doubt; 17) | >25% | – | – | – | –
O=c1cccnn1C1O[C@H](CO)[C@@H](O)[C@H]1O (stereo partly drawn) | – | < 25% | inactive | – | –
O=C1C=NN([C@H]2C[C@H](O)[C@@H](CO)O2)C(=O)C1 | – | < 25% | inactive | – | –
CC(=O)OC[C@H]1O[C@@H](N2N=CC(=O)CC2=O)[C@H](OC(C)=O)[C@@H]1OC(C)=O | – | < 25% | inactive | – | –
C[Si](C)(C)Oc1nncc(Cl)c1Cl | – | < 25% | inactive | – | –
CN(C)c1cnn(C2O[C@H](CO)[C@@H](O)[C@H]2O)c(=O)c1 (stereo partly drawn) | – | < 25% | inactive | – | –
Oc1nncc(Cl)c1Cl | – | > 25% | inactive | – | –
COc1cnn([C@H]2C[C@H](O)[C@@H](CO)O2)c(=O)c1 | – | < 25% | inactive | – | –
Nc1cnn(C2O[C@H](CO)[C@@H](O)[C@H]2O)c(=O)c1Cl (stereo partly drawn) | – | < 25% | inactive | – | –
CC1(C)O[C@@H]2[C@H](O1)[C@@H](CO)O[C@H]2n1ncc(N)c(Cl)c1=O | – | < 25% | inactive | – | –
COc1cnn(C2O[C@H](CO)[C@@H](O)[C@H]2O)c(=O)c1 (stereo partly drawn) | – | < 25% | inactive | – | –
CNc1cnn(C2O[C@H](CO)[C@@H](O)[C@H]2O)c(=O)c1Cl (stereo partly drawn) | – | < 25% | inactive | – | –
O=C1C=NN(C2O[C@H](CO)[C@@H](O)[C@H]2O)C(=O)C1 (stereo partly drawn) | – | < 25% | inactive | – | –
Nc1cnn([C@H]2C[C@H](O)[C@@H](CO)O2)c(=O)c1Cl | – | < 25% | inactive | – | –
O=c1ccn([C@@H]2O[C@H](CO)[C@@H](O)[C@H]2O)c(=O)[nH]1 [URIDINE] | – | < 25% | inactive | – | –
CSc1cnn(C2O[C@H](CO)[C@@H](O)[C@H]2O)c(=O)c1SC (stereo partly drawn) | – | < 25% | inactive | – | –
O=c1c(SCc2ccccc2)c(SCc2ccccc2)cnn1C1O[C@H](CO)[C@@H](O)[C@H]1O (stereo partly drawn) | – | < 25% | inactive | – | –
O=C(OC[C@H]1O[C@@H](n2ncccc2=O)[C@H](OC(=O)c2ccccc2)[C@@H]1OC(=O)c1ccccc1)c1ccccc1 | – | < 25% | inactive | – | –
CN(C)c1cnn(C2O[C@H](CO)[C@@H](O)[C@H]2O)c(=O)c1N(C)C (stereo partly drawn) | – | < 25% | inactive | – | –
O=c1cc(O)cnn1[C@@H]1O[C@H](CO)[C@@H](O)[C@H]1O (stereo in doubt; 15) | – | 32% | – | 32% | 70 µM
COc1cnn([C@H]2C[C@H](O)[C@@H](CO)O2)c(=O)c1Cl | – | < 25% | inactive | – | –
CC(=O)OC[C@H]1O[C@@H](n2ncc(N)cc2=O)[C@H](OC(C)=O)[C@@H]1OC(C)=O | – | < 25% | inactive | – | –
CN(C)c1cnn(C2O[C@H](CO)[C@@H](O)[C@H]2O)c(=O)c1Cl (stereo partly drawn) | – | < 25% | inactive | – | –
COc1cnn(C2O[C@H](CO)[C@@H](O)[C@H]2O)c(=O)c1Cl (stereo partly drawn) | – | < 25% | inactive | – | –
Nc1cnn(C2O[C@H](CO)[C@@H](O)[C@H]2O)c(=O)c1 (stereo partly drawn) | – | < 25% | inactive | – | –
CNc1cnn(C2O[C@H](CO)[C@@H](O)[C@H]2O)c(=O)c1 (stereo partly drawn) | – | < 25% | inactive | – | –
O=C(OC[C@H]1O[C@@H](n2ncc(Cl)c(Cl)c2=O)[C@H](OC(=O)c2ccccc2)[C@@H]1OC(=O)c1ccccc1)c1ccccc1 | – | < 25% | inactive | – | –
Nc1cnn([C@H]2C[C@H](O)[C@@H](CO)O2)c(=O)c1 | – | < 25% | inactive | – | –
O=c1cnn([C@@H]2O[C@H](CO)[C@@H](O)[C@H]2O)c(=O)[nH]1 [6-AZAURIDINE] | – | < 25% | inactive | – | –

From ChEMBL document CHEMBL1122091, “Synthesis of pyridazine analogues of the naturally occurring nucleosides cytidine, uridine, deoxycytidine, and deoxyuridine” (1982)
